What all share (type): functional
Settings in all cases: read-out: DIZ

Assay [1] concerns Aspergillus fumigatus. The assay is described as follows: Antimicrobial activity against Aspergillus fumigatus RCMB 002008 at 1 mg/ml by agar diffusion technique. The method, boiled down: (§1)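 Agar well diffusion. Test compounds and reference standard drugs were diluted to 5.0, 2.5 and 1.0 mg/mL and applied to 0.6 cm wells. Inhibition zone beyond the control was scored as 0 (no inhibition), + (0.1–0.5 cm), ++ (0.6–1.0 cm) or +++ (1.0–1.5 cm).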
A general note: Agar diffusion results depend on both activity and mobility in agar.

Assay [2] concerns Aspergillus fumigatus. Briefly: Antimicrobial activity against Aspergillus fumigatus RCMB 002008 at 2.5 mg/ml by agar diffusion technique. The method, boiled down: as §1
Assay [3] deals with Aspergillus fumigatus. The assay is described as follows: Antimicrobial activity against Aspergillus fumigatus RCMB 002008 at 5 mg/ml by agar diffusion technique. The method, boiled down: as §1
The subject of assay [4] is Penicillium italicum. Briefly: Antimicrobial activity against Penicillium italicum RCMB 001018 at 1 mg/ml by agar diffusion technique. The method, boiled down:
as §1

The subject of assay [5] is Penicillium italicum. Briefly: Antimicrobial activity against Penicillium italicum RCMB 001018 at 2.5 mg/ml by agar diffusion technique. The method in brief:
as §1

Assay [6] relates to Penicillium italicum. Briefly: Antimicrobial activity against Penicillium italicum RCMB 001018 at 5 mg/ml by agar diffusion technique. The method, boiled down:
as §1

The subject of assay [7] is Syncephalastrum racemosum. Briefly: Antimicrobial activity against Syncephalastrum racemosum RCMB 016001 at 1 mg/ml by agar diffusion technique. The method in brief:
as §1

The test system of assay [8] is Syncephalastrum racemosum. Briefly: Antimicrobial activity against Syncephalastrum racemosum RCMB 016001 at 2.5 mg/ml by agar diffusion technique. The method in brief: as §1
Assay [9] deals with Syncephalastrum racemosum. The assay is described as follows: Antimicrobial activity against Syncephalastrum racemosum RCMB 016001 at 5 mg/ml by agar diffusion technique. The method, boiled down: as §1
Assay [10] relates to Candida albicans. Briefly: Antimicrobial activity against Candida albicans RCMB 005003 at 1 mg/ml by agar diffusion technique. The method in brief:
as §1

Assay [11] concerns Candida albicans. The assay is described as follows: Antimicrobial activity against Candida albicans RCMB 005003 at 2.5 mg/ml by agar diffusion technique. The method, boiled down:
as §1

Assay [12] relates to Candida albicans. Briefly: Antimicrobial activity against Candida albicans RCMB 005003 at 5 mg/ml by agar diffusion technique. The method in brief:
as §1

Assay [13] relates to Staphylococcus aureus. Briefly: Antimicrobial activity against Staphylococcus aureus RCMB 106001 at 1 mg/ml by agar diffusion technique. The method, boiled down:
as §1

The test system of assay [14] is Staphylococcus aureus. The assay is described as follows: Antimicrobial activity against Staphylococcus aureus RCMB 106001 at 2.5 mg/ml by agar diffusion technique. The method in brief:
as §1

In assay [15] the test system is Staphylococcus aureus. The assay is described as follows: Antimicrobial activity against Staphylococcus aureus RCMB 106001 at 5 mg/ml by agar diffusion technique. The method in brief:
as §1

In assay [16] the test system is Pseudomonas aeruginosa. The assay is described as follows: Antimicrobial activity against Pseudomonas aeruginosa RCMB 102002 at 1 mg/ml by agar diffusion technique. The method, boiled down:
as §1

Assay [17] relates to Pseudomonas aeruginosa. Briefly: Antimicrobial activity against Pseudomonas aeruginosa RCMB 102002 at 2.5 mg/ml by agar diffusion technique. The method in brief:
as §1

Assay [18] deals with Pseudomonas aeruginosa. The assay is described as follows: Antimicrobial activity against Pseudomonas aeruginosa RCMB 102002 at 5 mg/ml by agar diffusion technique. The method in brief: as §1
The test system of assay [19] is Bacillus subtilis. Briefly: Antimicrobial activity against Bacillus subtilis RCMB 101001 at 1 mg/ml by agar diffusion technique. The method in brief: as §1
The subject of assay [20] is Bacillus subtilis. Briefly: Antimicrobial activity against Bacillus subtilis RCMB 101001 at 2.5 mg/ml by agar diffusion technique. The method, boiled down:
as §1

In assay [21] the test system is Bacillus subtilis. Briefly: Antimicrobial activity against Bacillus subtilis RCMB 101001 at 5 mg/ml by agar diffusion technique. The method in brief: as §1
For assay [22], the system named is Escherichia coli. Briefly: Antimicrobial activity against Escherichia coli RCMB 103001 at 1 mg/ml by agar diffusion technique. The method, boiled down:
as §1

Assay [23] deals with Escherichia coli. The assay is described as follows: Antimicrobial activity against Escherichia coli RCMB 103001 at 2.5 mg/ml by agar diffusion technique. The method, boiled down: as §1
Assay [24] concerns Escherichia coli. The assay is described as follows: Antimicrobial activity against Escherichia coli RCMB 103001 at 5 mg/ml by agar diffusion technique. The method in brief:
as §1

Take `S=c1[nH]nc(-c2cccnc2)n1/N=C\c1ccccc1OCCCOc1ccccc1/C=N\n1c(-c2cccnc2)n[nH]c1=S`: the zone of inhibition at 1000 µg/mL (in the assay on Aspergillus fumigatus [1]; in the assay with Penicillium italicum [4]; in [7]; in the assay on Candida albicans [10]; in the assay with Staphylococcus aureus [13]; in the assay with Pseudomonas aeruginosa [16]) was 0 mm in each case. Further, the zone of inhibition at 1000 µg/mL stood at 1 mm in the assay with Bacillus subtilis [19] and 0 mm in the assay with Escherichia coli [22]. Also, the zone of inhibition at 2500 µg/mL with Aspergillus fumigatus [2] was 0 mm; in the assay with Penicillium italicum [5], 0 mm; in assay [8], 1 mm; with Candida albicans [11] it was 0 mm; in the assay on Staphylococcus aureus [14], 1 mm; in the assay on Pseudomonas aeruginosa [17], 0 mm. The zone of inhibition at 2500 µg/mL in the assay on Bacillus subtilis [20] is 1 mm; with Escherichia coli [23], 0 mm. The zone of inhibition at 5000 µg/mL came to 0 mm with Aspergillus fumigatus [3]; 0 mm with Penicillium italicum [6]; 1 mm in [9]; 0 mm in the assay with Candida albicans [12]; 1 mm in the assay with Staphylococcus aureus [15]; 0 mm in the assay on Pseudomonas aeruginosa [18]. Also, the zone of inhibition at 5000 µg/mL came out at 1 mm in the assay with Bacillus subtilis [21] and 0 mm in the assay on Escherichia coli [24].

Consider `Nn1c(-c2cccnc2)n[nH]c1=S`, for which the zone of inhibition at 1000 µg/mL (in the assay on Aspergillus fumigatus [1]; with Penicillium italicum [4]; in assay [7]; in the assay on Candida albicans [10]; in the assay with Staphylococcus aureus [13]; in the assay with Pseudomonas aeruginosa [16]) was 0 mm each time. Moreover, the zone of inhibition at 1000 µg/mL with Bacillus subtilis [19] and with Escherichia coli [22] was 0 mm in each case. Moreover, the zone of inhibition at 2500 µg/mL (in the assay on Aspergillus fumigatus [2]; with Penicillium italicum [5]; in assay [8]; with Candida albicans [11]; with Staphylococcus aureus [14]; in the assay with Pseudomonas aeruginosa [17]) was 0 mm in each case. For the same compound, the zone of inhibition at 2500 µg/mL in the assay on Bacillus subtilis [20] and with Escherichia coli [23] was 0 mm each time. The zone of inhibition at 5000 µg/mL with Aspergillus fumigatus [3] was determined as 0 mm; with Penicillium italicum [6], 1 mm; in assay [9], 0 mm; in the assay with Candida albicans [12] it was 0 mm; with Staphylococcus aureus [15], 0 mm; with Pseudomonas aeruginosa [18], 0 mm. The zone of inhibition at 5000 µg/mL with Bacillus subtilis [21] was found to be 0 mm; in the assay with Escherichia coli [24], 1 mm.

For `S=c1[nH]nc(-c2cccnc2)n1/N=C\c1ccccc1OCCCCOc1ccccc1/C=N\n1c(-c2cccnc2)n[nH]c1=S`, the zone of inhibition at 1000 µg/mL amounted to 0 mm in the assay with Aspergillus fumigatus [1]; 1 mm in the assay on Penicillium italicum [4]; 0 mm in assay [7]; 0 mm in the assay on Candida albicans [10]; 0 mm with Staphylococcus aureus [13]; 0 mm with Pseudomonas aeruginosa [16]. The zone of inhibition at 1000 µg/mL with Bacillus subtilis [19] and in the assay on Escherichia coli [22] was 0 mm throughout. Also, the zone of inhibition at 2500 µg/mL with Aspergillus fumigatus [2] came to 0 mm; in the assay on Penicillium italicum [5], 1 mm; in assay [8] it was 1 mm; with Candida albicans [11], 0 mm; with Staphylococcus aureus [14] it was 0 mm; in the assay with Pseudomonas aeruginosa [17], 1 mm. The zone of inhibition at 2500 µg/mL in the assay with Bacillus subtilis [20] and in the assay on Escherichia coli [23] was 0 mm throughout. For the same compound, the zone of inhibition at 5000 µg/mL in the assay with Aspergillus fumigatus [3] is 0 mm; in the assay on Penicillium italicum [6], 1 mm; in assay [9], 1 mm; in the assay on Candida albicans [12] it was 1 mm; with Staphylococcus aureus [15], 1 mm; in the assay on Pseudomonas aeruginosa [18] it was 1 mm. Further, the zone of inhibition at 5000 µg/mL in the assay on Bacillus subtilis [21] and with Escherichia coli [24] was 0 mm throughout.

(Values after ChEMBL document CHEMBL1629465, “Efficient synthesis of novel 1,2,4-triazole fused acyclic and 21-28 membered macrocyclic and/or lariat macrocyclic oxaazathia crown compounds with potential antimicrobial activity” (2010).)
